Structures are written as SMILES. pIC50: −log10 of the molar value. Structures can show the parent of a compound that is named as a salt.

The subject of one test is MT4. Put plainly: Cell culture inhibitory concentration against spread of HIV-I infection in MT-4 cells was determined. The test is classed as functional. Particulars: Homo sapiens, read-out: CIC95. In outline:
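Spread of HIV-1 infection in MT-4 cell culture; the read-out is HIV-1 p24 core antigen by ELISA. The value is the lowest concentration giving ≥95% inhibition of infection spread (CIC95).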
As for `CCc1cc(NCc2cc(C)c(C)nc2OC)c(O)nc1C`, the IC95 was 0.05 µM.

With `CCNc1cccnc1N1CCN(C(=O)c2cc3cc(OC)ccc3[nH]2)CC1` [ATEVIRDINE MESYLATE], the IC95 came to 1.5 µM.

With `CCc1cc(NCc2cccnc2OC)c(O)nc1C`, the IC95 is 0.8 µM.

For `CCc1cc(NCc2cc(C)c(C)cc2OC)c(O)nc1C`, the IC95 worked out at 0.013 µM.

In the case of `CCc1cc(NCc2nc(C)c(C)cc2OC)c(O)nc1C`, the IC95 came out at 0.1 µM.

On to `CC(C)=CCN1Cc2cccc3[nH]c(=S)n(c23)C[C@@H]1C`, for which the IC95 came out at 0.2 µM.

Consider `CCc1cc(NCc2nc3c(Cl)ccc(Cl)c3o2)c(O)nc1C` [L-697661], for which the IC95 is 0.05 µM.

Consider `CCOCn1c(Sc2ccccc2)c(CC)c(=O)[nH]c1=O`, for which the IC95 amounted to 0.1 µM.

Consider `CCc1cc(NCc2cc(CC)c(C)nc2OC)c(O)nc1C`, for which the IC95 came out at 0.013 µM.

In the case of `Cc1ccnc2c1NC(=O)c1cccnc1N2C1CC1` [NEVIRAPINE], the IC95 amounted to 0.1 µM.

In the case of `CCc1cc(NCc2ccccc2OC)c(O)nc1C`, the IC95 amounted to 0.4 µM.

The target of a further test is Human immunodeficiency virus type 1 reverse transcriptase (Human immunodeficiency virus 1, UniProt Q72547). Description: In vitro inhibitory concentration against HIV-1 reverse transcriptase using rC-dG template primer.
Details: not given
In the case of `CCc1cc(NCc2ccccc2C)c(O)nc1C`, the negative-log IC50 (pIC50) is 5.66.

Compound `CCc1cc(NCc2cc(C)c(C)nc2OC)c(O)nc1C` gave a pIC50 of 8.05.

The compound `CCc1cc(NCc2ccc(C)cc2OC)c(O)nc1C` gave a pIC50 of 7.49. Compared with the last compound, the pIC50 is 0.56 log units lower.

`CCc1cc(NCc2cc3ccccc3nc2OC)c(O)nc1C` showed a negative-log IC50 (pIC50) of 7.47.

`CCc1cc(NCc2ccccc2Cl)c(O)nc1C`: the pIC50 is 5.84.

`CCc1cc(NCc2ncccc2OC)c(=O)[nH]c1C`: the negative logarithm of the IC50 (pIC50) is 5.81.

`CCc1cc(NCc2ccccc2COC)c(O)nc1C` gave a pIC50 of 4.45.

`CCc1cc(CCc2nc3ccccc3o2)c(O)nc1C` showed a negative-log IC50 (pIC50) of 7.70.

In the case of `CCc1cc(NCc2ccccc2O)c(=O)[nH]c1C`, the pIC50 is 5.34.

`CCOc1ccccc1CNc1cc(CC)c(C)nc1O` had a pIC50 of 6.46.

Turning to `CCc1cc(NCc2ccncc2OC)c(=O)[nH]c1C`, the negative-log IC50 (pIC50) is 3.96.

`CCc1cc(NCc2ccc(OC)cc2)c(O)nc1C` showed a negative-log IC50 (pIC50) of 5.12. This pIC50 is 1.16 log units higher than that of the compound before.

As to `CCc1cc(NCc2ccccc2C(F)(F)F)c(=O)[nH]c1C`, the pIC50 was 4.90.

`CCc1cc(NCc2ccccc2F)c(O)nc1C` gave a negative logarithm of the IC50 (pIC50) of 5.85. This pIC50 lies 0.95 log units higher than the previous one.

The compound `CCc1cc(NCc2cccnc2OC)c(O)nc1C` gave a pIC50 of 6.17.

`CCc1cc(NCc2ccccc2SC)c(=O)[nH]c1C`: the pIC50 was 5.82.

Regarding `CCc1cc(NCc2cc(C)c(C)cc2OC)c(O)nc1C`, the negative logarithm of the IC50 (pIC50) was 8.10. Against the preceding compound, the pIC50 is 2.28 log units higher.

Compound `CCc1cc(NCc2nc(C)c(C)cc2OC)c(O)nc1C` gave a negative-log IC50 (pIC50) of 7.15.

`CCc1cc(CNc2cc(CC)c(C)nc2O)c(O)nc1C` had a pIC50 of 7.04.

The compound `CC(C)=CCN1Cc2cccc3[nH]c(=S)n(c23)C[C@@H]1C` had a pIC50 of 7.15.

As to `CCc1cc(CNc2cc(CC)c(C)[nH]c2=O)c(OC)cc1C`, the pIC50 is 7.48.

As for `CCc1cc(CCc2cc(CC)c(C)nc2OC)c(O)nc1C`, the negative logarithm of the IC50 (pIC50) is 7.19.

`CCc1cc(NCc2c(C)cccc2OC)c(=O)[nH]c1C` had a pIC50 of 5.89.

Compound `CCc1cc(NCc2ccccc2N)c(O)nc1C` showed a negative logarithm of the IC50 (pIC50) of 4.55.

The compound `CCOCn1c(Sc2ccccc2)c(CC)c(=O)[nH]c1=O` had a negative-log IC50 (pIC50) of 7.49. This pIC50 lies 2.94 log units higher than the previous one.

As for `CCc1cc(NCc2cc3c(cc2OC)CCC3)c(=O)[nH]c1C`, the negative logarithm of the IC50 (pIC50) was 7.40. The pIC50 values of the last two compounds are within 0.2 log units of each other.

The compound `CCc1ccc(CNc2cc(CC)c(C)nc2O)c(OC)c1` gave a negative logarithm of the IC50 (pIC50) of 6.29. Compared with the last compound, the pIC50 is 1.11 log units lower.

Turning to `CCc1cc(NCc2ccccc2[N+](=O)[O-])c(=O)[nH]c1C`, the pIC50 is 6.28.

Compound `CCc1cc(NCc2cc(CC)c(C)nc2OC)c(O)nc1C` showed a negative logarithm of the IC50 (pIC50) of 7.72.

For the compound `CCc1cc(NCc2nc3c(cc2OC)CCC3)c(O)nc1C`, the pIC50 was 7.40.

`CCc1cc(NCc2cccc(C)c2OC)c(O)nc1C` showed a negative logarithm of the IC50 (pIC50) of 5.42.

Turning to `CCc1cc(NCc2nc(CC)c(C)cc2OC)c(O)nc1C`, the pIC50 is 7.15. Compared with the last compound, the pIC50 is 1.73 log units higher.

As to `CCc1cc(NCc2nc3c(cc2OC)CCCC3)c(O)nc1C`, the pIC50 was 7.33.

The compound `CCc1cc(NCc2cc(C)ccc2OC)c(O)nc1C` had a negative logarithm of the IC50 (pIC50) of 7.64.

In turn, `CCc1cc(NCc2cnccc2OC)c(=O)[nH]c1C` had a pIC50 of 5.00. This pIC50 lies 2.64 log units lower than the previous one.

For the compound `CCc1cc(NCc2cccc(OC)c2)c(=O)[nH]c1C`, the pIC50 is 5.90.

Turning to `CCc1cc(NCc2cc3c(nc2OC)CCCC3)c(O)nc1C`, the pIC50 is 7.46.

Turning to `CCc1ccccc1CNc1cc(CC)c(C)[nH]c1=O`, the pIC50 is 5.16.

In the case of `CCc1ccc(OC)c(CNc2cc(CC)c(C)nc2O)c1`, the negative-log IC50 (pIC50) is 7.49.

In the case of `CCc1cc(NCc2ccccc2C#N)c(=O)[nH]c1C`, the negative-log IC50 (pIC50) was 6.10.

As for `CCc1cc(NCc2ccccc2OC)c(O)nc1C`, the negative-log IC50 (pIC50) is 6.58.

In the case of `CCc1cc(CCc2cc(CC)c(C)nc2O)c(O)nc1C`, the negative-log IC50 (pIC50) is 6.40.

For the origin of these results see ChEMBL document CHEMBL1127029, “Synthesis and evaluation of 2-pyridinone derivatives as specific HIV-1 reverse transcriptase inhibitors. 3. Pyridyl and phenyl analogs of 3-aminopyridin-2(1H)-one” (J Med Chem, 1993).
